Bioassay records as filed in PubChem BioAssay.
Hits are enriched below; roughly 3.8% of the tested compounds scored in any of these assays.
CSC inhib = blocks cancer stem cells; cancer stem cell-like cells viability, luminescence; inhibition, % at 7.5 µM; 1.1% of 300,000 active; in the data active = inhibition above about 75%; tested in HMLE shEcad cells
TMEM16A inh = inhibitors of mouse TMEM16A calcium-activated chloride channel; HEK293 TMEM16A/YFP iodide influx fluorescence, ionomycin; normalized B-score (activity score, 25-100; higher = stronger inhibition) at 10 µM; 1.2% of 310,000 active;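 active = ratio plate-corrected score three or more library SD toward inhibition, starting fluorescence score within five deviations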;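 also: score derived from kinetic fluorescence span divided by baseline fluorescence per well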
MC4R antagonist = antagonists of human melanocortin 4 receptor (MC4R) | MC4R-expressing cells, MTII-stimulated cAMP, LANCE TR-FRET | inhibition, % at 6.5 µM | 0.48% of 360,000 active | AID 540295;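 active = inhibition above its plate's cutoff, the mean of tested wells on that plate plus 3 SD, cut at about 29% in these data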
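System: U2OS-MC4R stable cell line; Technique: Eu-cAMP/anti-cAMP TR-FRET, emission 671 nm; Repeats: single well per compound; Also added: Melanotan II; Dosing: one concentration, 6.5 µM nominal; Schedule: 30-min compound, 1-h challenge, 1-h detection, room temperature.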
TMEM16A act = mouse TMEM16A channel activation, primary screen. Q8BHY3. HEK293 TMEM16A/YFP-H148Q/I152L, iodide quench fluorescence; active compounds read low. 0.3% of 340,000 active. B-score at 10 µM;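 active = fluorescence-ratio B-score plate-corrected deviation score at least 3 library SD below zero, with starting fluorescence score within 5 deviations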;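 also: channel opened by trigger with iodide after compound preincubation; score built on the fluorescence ratio of max minus min over baseline; more negative score means more quench and so TMEM16A activation or potentiation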
Beta apoptosis = blocks beta cell apoptosis; 0.8% of 300,000 active; protection from apoptosis, % (no concentration beside the values); INS-1E cytokine-induced death, ATP luminescence, 48 h; percent of positive-control rescue, neutral wells zero;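 active = Every replicate reaches about 75%, or at least half do and their mean reaches it too, limit read from the data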;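 also: higher means more ATP so stronger rescue from cytokine killing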
MC4R ag barr = agonists of human melanocortin 4 receptor (MC4R) beta-arrestin; 0.98% of 360,000 active; U2OS MC4R beta-arrestin complementation, luminescence; percent of melanotan II response, DMSO zero; activation, % at 8.9 µM; P32245;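 active = activation above a per-plate cutoff, the mean activation of sample wells on that plate plus 3 SD, cut at about 8% in these data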
TMEM16A reconf = reconfirmed blocker of mouse TMEM16A calcium-activated chloride channel | inhibition, % at 10 µM | AID 652189 | HEK293 TMEM16A/YFP-H148Q, iodide quench fluorescence; ionomycin added to raise cell calcium | shares compounds with TMEM16A inh | 39% of 2,300 active;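 active = mean duplicate percent inhibition, scaled so buffer wells are 0 and the reference blocker 100, over three buffer SD above buffer mean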
TMEM16A Ca cntr = counter-screen for TMEM16A inhibitors: effect on calcium mobilization; calcium response (% of ionomycin), % at 10 µM; AID 652231; shares compounds with TMEM16A inh; TMEM16A/YFP HEK293, Fluo4 calcium mobilization; 2% of 2,300 active;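 active = duplicate-averaged calcium signal over 20% of the ionomycin maximum, relative to buffer baseline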;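 also: each well's signal is peak minus trough fluorescence divided by its pre-addition baseline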
Parental YFP cnt = parental YFP-HEK293 iodide quench counter-screen activity; ionomycin; AID 652233; 2,300 tested, under 10 active; YFP ratio F(max-min)/F0 at 10 µM; shares compounds with TMEM16A inh;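 active = yellow fluorescent protein signal ratio exceeding the buffer control mean by over 5 SD of those controls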;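 also: ratio is mean of duplicate wells from kinetic YFP trace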
ClC-1 inh = rat ClC-1 inhibition, TMEM16A specificity screen; 2,300 tested, under 10 active; AID 652236; CHO ClC-1-YFP, iodide influx fluorescence quench; iodide control reads 0, buffer control 100; ratio percent, % at 10 µM; shares compounds with TMEM16A inh;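 active = duplicate-mean ratio percent above the mean of iodide-only control wells, which defines zero, plus 5 of their SD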;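 also: higher percent means stronger block of ClC-1 iodide influx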
Each line names hits and unclear results; the compound was inactive in the other large screens (follow-up assays come after a bar, where shown).

COc1ccc(C(=O)COC(=O)c2ccccc2NS(=O)(=O)c2ccc(O)c([N+](=O)[O-])c2)cc1	TMEM16A inh 25 | TMEM16A reconf 30% | TMEM16A Ca cntr inactive | Parental YFP cnt inactive | ClC-1 inh inactive
Cc1ccc(C(=O)NCC(=O)N(C)Cc2ccccc2C)s1	none (no result: CSC inhib, TMEM16A inh, TMEM16A act, Beta apoptosis)
Cc1cc(Cl)ccc1OCc1nc(-c2ccc(O)cc2)n[nH]1	TMEM16A inh 25 (no result: Beta apoptosis) | TMEM16A reconf 26% | TMEM16A Ca cntr inactive | Parental YFP cnt inactive | ClC-1 inh inactive
Cc1ccc(C(=O)NC(=S)NNC(=O)COc2ccccc2C)cc1	TMEM16A inh 25 | TMEM16A reconf 20% | TMEM16A Ca cntr inactive | Parental YFP cnt inactive | ClC-1 inh inactive
CCOc1ccc(OCC)c(NC(=O)CCn2c(=O)oc3ccccc32)c1	TMEM16A inh 100 | TMEM16A reconf inactive | TMEM16A Ca cntr inactive | Parental YFP cnt inactive | ClC-1 inh inactive
COc1cccc(C(=O)Nc2ccc(C(=O)c3ccccc3)cc2)c1	TMEM16A inh 100 | TMEM16A reconf 26% | TMEM16A Ca cntr inactive | Parental YFP cnt inactive | ClC-1 inh inactive
Nc1c(C(=O)Nc2nc3ccccc3s2)sc2nc(-c3cccs3)ccc12	none | TMEM16A reconf inactive | TMEM16A Ca cntr inactive | Parental YFP cnt inactive | ClC-1 inh inactive
Clc1ccc(OCc2nnc(SCc3nc4ccccc4[nH]3)n2Cc2ccco2)cc1	TMEM16A inh 25 | TMEM16A reconf inactive | TMEM16A Ca cntr inactive | Parental YFP cnt inactive | ClC-1 inh inactive
COc1ccc(NC(=O)CSc2ccc(-c3sc(C)nc3C)nn2)cc1OC	none
c1ccc(C[n+]2cccc3c4ccccc4ccc32)cc1	TMEM16A inh 25 (no result: CSC inhib) | TMEM16A reconf inactive | TMEM16A Ca cntr inactive | Parental YFP cnt inactive | ClC-1 inh inactive
CCOc1ccc(NC(=O)c2cccc(-n3cccc3)c2)cc1S(=O)(=O)N1CCOCC1	none (no result: CSC inhib, TMEM16A inh, TMEM16A act)
COc1ccc2[nH]cc(CCNS(=O)(=O)c3ccc(F)cc3)c2c1	TMEM16A inh 25 | TMEM16A reconf inactive | TMEM16A Ca cntr inactive | Parental YFP cnt inactive | ClC-1 inh inactive
S=C(NCc1ccc(Cl)cc1Cl)NC1CCCCC1	TMEM16A inh 25 (no result: Beta apoptosis) | TMEM16A reconf 52% | TMEM16A Ca cntr inactive | Parental YFP cnt inactive | ClC-1 inh inactive
CCCCOC(=O)Nc1ccc(N2CCCCC2)cc1	none | TMEM16A reconf inactive | TMEM16A Ca cntr inactive | Parental YFP cnt inactive | ClC-1 inh inactive
O=c1cc(SCc2ccccc2)nc[nH]1	none (no result: CSC inhib, TMEM16A inh, Beta apoptosis)
O=C(CCc1ccccc1)c1c(O)cc(O)cc1O	TMEM16A inh 100 (no result: Beta apoptosis) | TMEM16A reconf 47% | TMEM16A Ca cntr inactive | Parental YFP cnt inactive | ClC-1 inh inactive
CN(C(=O)c1ccc(NC(=O)Cc2cccc(NC(=O)C3CCCN(C(=O)C4CCCC4)C3)c2)cc1)C1CCCC1 (centres undefined)	none (no result: TMEM16A inh)
COc1ccccc1C1CCN(c2ccc(CO)cc2[N+](=O)[O-])CC1	TMEM16A inh 25 | TMEM16A reconf inactive | TMEM16A Ca cntr inactive | Parental YFP cnt inactive | ClC-1 inh inactive
Cc1cc(Cl)ccc1C(O)c1ncc(-c2ccc(C(F)(F)F)cc2)[nH]1 (centres undefined)	none (no result: CSC inhib, TMEM16A inh, TMEM16A act, Beta apoptosis)
Clc1ccc(Cc2ccc(SCc3ccccc3)nn2)c(Cl)c1	TMEM16A inh 25 | TMEM16A reconf inactive | TMEM16A Ca cntr inactive | Parental YFP cnt inactive | ClC-1 inh inactive
CCN(Cc1ccccc1)C(=O)Cn1c(=O)n(CC(=O)N2CCCCC2)c(=O)c2sccc21	none (no result: Beta apoptosis)
COc1ccc(C)cc1NC(=O)CSc1nnc(-c2ccc(Br)cc2)o1	TMEM16A inh 100 | TMEM16A reconf inactive | TMEM16A Ca cntr inactive | Parental YFP cnt inactive | ClC-1 inh inactive
